In ChEMBL document CHEMBL4265871, “Novel alkylated azoles as potent antifungals” (Eur J Med Chem, 2017):
Converted amounts (≈) assume the structure as drawn.

What was measured:
[1] = Selectivity index, ratio of EC50 for toxicity in human BEAS2B cells to MIC50 for antifungal activity against Candida glabrata ATCC 2001; assay type: cell-based; details: BEAS-2B cells, read-out: Selectivity Index
Summary of the method: (§1)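 Selectivity index is the EC50 against the mammalian line (A549 or BEAS-2B) divided by the MIC against the given fungal strain.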

[2] = Selectivity index, ratio of EC50 for toxicity in human BEAS2B cells to MIC for antifungal activity against Candida parapsilosis ATCC 22019; details: BEAS-2B cells
Pichia kudriavzevii = test: Antifungal activity against Candida krusei ATCC 6258 incubated for 48 hrs by modified CLSI M27-A3 protocol based method; assay type: functional; details: ATCC 6258, 48 h, read-out: MIC100
Summary of the method: (§2)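 For C. albicans ATCC 10231, C. krusei ATCC 6258 and C. parapsilosis ATCC 22019, MIC-0 was read, meaning complete growth inhibition. For azole controls, MIC-2 (50% growth inhibition) was reported instead. Caspofungin and voriconazole were tested here; other controls came from earlier work.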

[3] = Selectivity index, ratio of […] for toxicity in human A549 cells to MIC50 for antifungal activity against Aspergillus terreus ATCC MYA-3633; assay type: cell-based; details: read-out: Selectivity Index
[4] = Selectivity index, ratio of EC50 for toxicity in human A549 cells to MIC100 for antifungal activity against Candida albicans ATCC 10231; assay type: cell-based; details: read-out: Selectivity Index; summary of the method: as §1
[5] = Selectivity index, ratio of EC50 for toxicity in human BEAS2B cells to MIC50 for antifungal activity against Candida albicans ATCC 64124; assay type: cell-based; details: BEAS-2B cells, read-out: Selectivity Index; summary of the method: as §1
[6] = Selectivity index, ratio of […] for toxicity in human A549 cells to MIC50 for antifungal activity against Aspergillus flavus ATCC MYA-3631; assay type: cell-based; details: read-out: Selectivity Index
[7] = Selectivity index, ratio of EC50 for toxicity in human A549 cells to MIC50 for antifungal activity against Candida albicans ATCC 64124; assay type: cell-based; details: read-out: Selectivity Index; summary of the method: as §1
[8] = Hemolytic activity in mouse erythrocytes assessed as hemolysis level at 31.3 ug/ml incubated for 1 hr at 37 degC; assay type: ADME, cell-based, Erythrocyte; details: read-out: Activity
Summary of the method: (§3)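 Mouse erythrocytes incubated 1 h at 37 °C with test agents over 1.95 to 125 µg/mL. Percent lysis is read for each concentration.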

Candida albicans [9] = test: Antifungal activity against ITC and FLC-resistant Candida albicans ATCC 1237 incubated for 48 hrs by modified CLSI M27-A3 protocol based method; assay type: functional; details: ATCC 1237, 48 h
Summary of the method: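 Because these Candida strains show trailing growth, MIC-2 was read, meaning 50% growth inhibition. Caspofungin and voriconazole were tested here; other controls came from earlier work.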

[10] = Hemolytic activity in mouse erythrocytes assessed as hemolysis level at 1.95 ug/ml incubated for 1 hr at 37 degC; assay type: ADME, cell-based, Erythrocyte; details: read-out: Activity; summary of the method: as §3
Nakaseomyces glabratus = test: Antifungal activity against Candida glabrata ATCC 2001 incubated for 48 hrs by modified CLSI M27-A3 protocol based method; assay type: functional; details: ATCC 2001, 48 h
Candida albicans [11] = test: Antifungal activity against ITC and FLC-susceptible Candida albicans ATCC MYA-2310 incubated for 48 hrs by modified CLSI M27-A3 protocol based method; assay type: functional; details: ATCC MYA-2310, 48 h
[12] = Selectivity index, ratio of EC50 for toxicity in human BEAS2B cells to MIC50 for antifungal activity against ITC and FLC-susceptible Candida albicans ATCC MYA-2876; assay type: cell-based; details: BEAS-2B cells, read-out: Selectivity Index
Summary of the method: (§4)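 Ratio of the compound's EC50 against BEAS-2B cells to its MIC against the named C. albicans strain. […] For C. albicans strains other than ATCC 10231, trailing growth meant MIC-2 was taken, meaning 50% growth inhibition.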

[13] = Selectivity index, ratio of EC50 for toxicity in human A549 cells to MIC50 for antifungal activity against ITC and FLC-resistant Candida albicans ATCC MYA-90819; assay type: cell-based; details: read-out: Selectivity Index; summary of the method: as §1
[14] = Selectivity index, ratio of EC50 for toxicity in human BEAS2B cells to MIC100 for antifungal activity against Candida albicans ATCC 10231; assay type: cell-based; details: BEAS-2B cells, read-out: Selectivity Index; summary of the method: as §1
[15] = Toxicity in human BEAS2B cells assessed as reduction in cell viability incubated for 24 hrs by resazurin dye based assay; details: BEAS-2B cells
Summary of the method: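 Toxicity tested in the nucleated lines A549 and BEAS-2B to give EC50 values. Selectivity index is EC50 against the mammalian line divided by the MIC against a given fungal strain.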

Candida albicans [16] = test: Antifungal activity against Candida albicans ATCC 10231 incubated for 48 hrs by modified CLSI M27-A3 protocol based method; assay type: functional; details: ATCC 10231, 48 h, read-out: MIC100; summary of the method: as §2
Aspergillus terreus = test: Antifungal activity against Aspergillus terreus ATCC MYA-3633 incubated for 48 hrs by CLSI M38-A2 protocol based method; assay type: functional; details: ATCC MYA-3633, 48 h, read-out: MIC100
Aspergillus nidulans = test: Antifungal activity against Aspergillus nidulans ATCC 38163 incubated for 48 hrs by CLSI M38-A2 protocol based method; assay type: functional; details: ATCC 38163, 48 h, read-out: MIC100
Aspergillus flavus = test: Antifungal activity against Aspergillus flavus ATCC MYA-3631 incubated for 48 hrs by CLSI M38-A2 protocol based method; assay type: functional; details: ATCC MYA-3631, 48 h, read-out: MIC100
[17] = Hemolytic activity in mouse erythrocytes assessed as hemolysis level at 3.9 ug/ml incubated for 1 hr at 37 degC; assay type: ADME, cell-based, Erythrocyte; details: read-out: Activity; summary of the method: as §3
[18] = Selectivity index, ratio of […] for toxicity in human BEAS2B cells to MIC50 for antifungal activity against Aspergillus nidulans ATCC 38163; assay type: cell-based; details: BEAS-2B cells, read-out: Selectivity Index
Candida parapsilosis = test: Antifungal activity against Candida parapsilosis ATCC 22019 incubated for 48 hrs by modified CLSI M27-A3 protocol based method; assay type: functional; details: Lodderomyces parapsilosis, ATCC 22019, 48 h; read-out: MIC100; summary of the method: as §2
[19] = Selectivity index, ratio of EC50 for toxicity in human A549 cells to MIC50 for antifungal activity against Candida krusei ATCC 6258
[20] = Hemolytic activity in mouse erythrocytes assessed as hemolysis level at 7.8 ug/ml incubated for 1 hr at 37 degC; assay type: ADME, cell-based, Erythrocyte; details: read-out: Activity; summary of the method: as §3
[21] = Selectivity index, ratio of EC50 for toxicity in human A549 cells to MIC for antifungal activity against Candida parapsilosis ATCC 22019
[22] = Selectivity index, ratio of EC50 for toxicity in human A549 cells to MIC50 for antifungal activity against ITC and FLC-resistant Candida albicans ATCC 1237; assay type: cell-based; details: read-out: Selectivity Index; summary of the method: as §1
[23] = Selectivity index, ratio of EC50 for toxicity in human BEAS2B cells to MIC50 for antifungal activity against ITC and FLC-susceptible Candida albicans ATCC MYA-2310; assay type: cell-based; details: BEAS-2B cells, read-out: Selectivity Index; summary of the method: as §4
[24] = Selectivity index, ratio of […] for toxicity in human A549 cells to MIC50 for antifungal activity against Aspergillus nidulans ATCC 38163; assay type: cell-based; details: read-out: Selectivity Index
Candida albicans [25] = test: Antifungal activity against ITC and FLC-resistant Candida albicans ATCC MYA-90819 incubated for 48 hrs by modified CLSI M27-A3 protocol based method; assay type: functional; details: ATCC MYA-90819, 48 h

Row | SMILES | selectivity ratio [1] | selectivity ratio [2] | MIC (Pichia kudriavzevii) [µM] | selectivity ratio [3] | selectivity ratio [4] | selectivity ratio [5] | selectivity ratio [6] | selectivity ratio [7] | hemolysis at 1 h, 31.3 ug/ml [8] [%] | MIC50 (Candida albicans [9]) [µM] | hemolysis at 1 h, 1.95 ug/ml [10] [%] | MIC50 (Nakaseomyces glabratus) [µM] | MIC50 (Candida albicans [11]) [µM] | selectivity ratio [12] | selectivity ratio [13] | selectivity ratio [14] | EC50 at 24 h [15] [µg/mL] | MIC (Candida albicans [16]) [µM] | MIC (Aspergillus terreus) [µM] | MIC (Aspergillus nidulans) [µM] | other results
1 | CCCCCC(O)(Cn1cncn1)c1ccccc1Cl (centres undefined) | 32 | 261 | 3.3 (≈ 0.97 µg/mL) | 2 | 4 | 1 | 1 | 1 | 0 | 3.3 (≈ 0.97 µg/mL) | 0 | 3.3 (≈ 0.97 µg/mL) | 3.3 (≈ 0.97 µg/mL) | 32 | 65 | 4 | > 31.3 | 26.5 (≈ 7.79 µg/mL) | 53.1 (≈ 15.6 µg/mL) | 3.3 (≈ 0.97 µg/mL) | MIC (Aspergillus flavus): > 106 µM; hemolysis at 1 h, 3.9 ug/ml [17]: 0%; selectivity ratio [18]: 32; MIC (Candida parapsilosis): 0.41 µM (≈ 0.12 µg/mL); selectivity ratio [19]: 32; hemolysis at 1 h, 7.8 ug/ml [20]: 0%; selectivity ratio [21]: 261; selectivity ratio [22]: 32; selectivity ratio [23]: 32; selectivity ratio [24]: 32; MIC50 (Candida albicans [25]): 1.6 µM (≈ 0.47 µg/mL)
2 | CCCCCCC(O)(Cn1cncn1)c1ccc(F)cc1F (centres undefined) | 8 | 1040 | 0.39 (≈ 0.121 µg/mL) | 4 | 18 | 4 | 2 | 4 | 10.4 | 6.3 (≈ 1.95 µg/mL) | 0 | 12.6 (≈ 3.9 µg/mL) | 12.6 (≈ 3.9 µg/mL) | 16 | 18 | 16 | > 31.3 | 6.3 (≈ 1.95 µg/mL) | 25.2 (≈ 7.8 µg/mL) | 1.6 (≈ 0.495 µg/mL) | MIC (Aspergillus flavus): 50.4 µM (≈ 15.6 µg/mL); hemolysis at 1 h, 3.9 ug/ml [17]: 0%; selectivity ratio [18]: 65; MIC (Candida parapsilosis): < 0.1 µM; selectivity ratio [19]: 292; hemolysis at 1 h, 7.8 ug/ml [20]: 0%; selectivity ratio [21]: 1170; selectivity ratio [22]: 18; selectivity ratio [23]: 8; selectivity ratio [24]: 73; MIC50 (Candida albicans [25]): 6.3 µM (≈ 1.95 µg/mL)
3 | CCCCCCC(O)(Cn1cncn1)c1ccc(Cl)cc1 (centres undefined) | 1 | 1 | 6.3 (≈ 1.94 µg/mL) | 2 | 19 | 1 | 1 | 1 | 9.5 | 12.7 (≈ 3.91 µg/mL) | 0 | > 102 | 102 (≈ 31.3 µg/mL) | 4 | 10 | 16 | > 31.3 | 6.3 (≈ 1.94 µg/mL) | 50.7 (≈ 15.6 µg/mL) | 12.7 (≈ 3.91 µg/mL) | MIC (Aspergillus flavus): > 102 µM; hemolysis at 1 h, 3.9 ug/ml [17]: 0%; selectivity ratio [18]: 8; MIC (Candida parapsilosis): > 102 µM; selectivity ratio [19]: 19; hemolysis at 1 h, 7.8 ug/ml [20]: 0%; selectivity ratio [21]: 1; selectivity ratio [22]: 10; selectivity ratio [23]: 1; selectivity ratio [24]: 10; MIC50 (Candida albicans [25]): 12.7 µM (≈ 3.91 µg/mL)
4 | CCCCCCC(O)(Cn1cncn1)c1ccc(F)cc1 (centres undefined) | 4 | 65 | 3.3 (≈ 0.962 µg/mL) | 2 | 2 | 1 | 1 | 1 | 0 | 107 (≈ 31.3 µg/mL) | 0 | 26.8 (≈ 7.81 µg/mL) | 26.8 (≈ 7.81 µg/mL) | 4 | 32 | 2 | > 31.3 | 53.5 (≈ 15.6 µg/mL) | 53.5 (≈ 15.6 µg/mL) | 6.7 (≈ 1.95 µg/mL) | MIC (Aspergillus flavus): > 107 µM; hemolysis at 1 h, 3.9 ug/ml [17]: 0%; selectivity ratio [18]: 16; MIC (Candida parapsilosis): 1.6 µM (≈ 0.466 µg/mL); selectivity ratio [19]: 32; hemolysis at 1 h, 7.8 ug/ml [20]: 5.2%; selectivity ratio [21]: 65; selectivity ratio [22]: 1; selectivity ratio [23]: 4; selectivity ratio [24]: 16; MIC50 (Candida albicans [25]): 3.3 µM (≈ 0.962 µg/mL)
